Activity calls are given as the source filed them. The rule behind the calls is not given here.
How the values were obtained:
[1] = biological target: T1, Phosphatidylinositol 4,5-bisphosphate 3-kinase catalytic subunit gamma isoform (Homo sapiens, UniProt P48736); experiment: Binding affinity to human PI3Kgamma equilibrate for 6 hrs by scan-kinetic platform assay
Procedure, shortened: (§1)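 scanKINETIC format on PI3Kα and PI3Kγ. […] Arm C: equilibrated 1 h. Arm B: equilibrated 1 h, diluted 30-fold, then re-equilibrated. Arm D: diluted immediately, then equilibrated. Kd compared with and without the dilution step to judge reversibility.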

[2] = biological target: T2, Phosphatidylinositol 4,5-bisphosphate 3-kinase catalytic subunit alpha isoform (Homo sapiens, UniProt P42336); experiment: Binding affinity to human PI3Kalpha equilibrate for 1 hr by scan-kinetic platform assay; procedure, shortened: as §1
[3] = biological target: T3, PI3-kinase p110-alpha/p85-alpha (Homo sapiens) (UniProt P27986+P42336); experiment: Binding affinity to PI3Kalpha/p85alpha (unknown origin) assessed as covalent modification at Lys802 residue at 4 uM after 2 mins by tandem MS/MS method; assay type: protein-complex assay
Procedure, shortened: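 Recombinant PI3Kα (p110α/p85α) at 2 μM mixed with 4 μM inhibitor in 10 mM HEPES pH 7.5, 100 mM NaCl, 5% DMSO. Timepoints quenched by unfolding in ice-cold 2 M guanidine-HCl/3% formic acid, snap-frozen in liquid N2, stored at −80 °C. Analysed by LC-MS/MS; mass shift of the modified peptide read out.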

[4] = biological target: T3, PI3-kinase p110-alpha/p85-alpha (Homo sapiens); experiment: Binding affinity to PI3Kalpha/p85alpha (unknown origin) assessed as covalent modification at Lys802 residue at 4 uM measured for 3/300 secs by hydrogen-deuterium exchange mass spectrometry; assay type: protein-complex assay
Procedure, shortened: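 PI3Kα (p110α/p85α) preincubated 30 min at 2 μM with 4 μM inhibitor or DMSO (5% final). Diluted to 0.4 μM in 50 μL for deuterium exchange at 3 s on ice and 300 s at 20 °C. Quenched with ice-cold 2 M guanidine-HCl/3% formic acid, then UPLC-TOF-MS. Peptide changes >5% and >0.4 Da with paired t-test p<0.01 taken as significant.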

[5] = biological target: T1, Phosphatidylinositol 4,5-bisphosphate 3-kinase catalytic subunit gamma isoform; experiment: Binding affinity to human PI3Kgamma equilibrate for 1 hr by scan-kinetic platform assay; procedure, shortened: as §1
[6] = biological target: Epidermal growth factor receptor (Homo sapiens) (UniProt P00533); experiment: Inhibition of EGFR in human HeLa cells assessed as reduction in EGF-stimulated EGFR phosphorylation at 0.3 to 100 nM preincubated for 10 mins followed by EGF stimulation measured after 5 mins by Western blot analysis; assay type: cell-based
Procedure, shortened: (§2)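 HeLa cells were serum-starved overnight, pretreated with compound for 10 min, then stimulated with 10 ng mL-1 EGF for 5 min. Lysis was in boiling SDS sample buffer, with protein quantified at 660 nm. Equal protein was resolved by SDS-PAGE and Western blotted for pEGFR Tyr1068, pAKT Ser473/Thr308, and pERK1/2 Thr202/Tyr204 with total proteins and GAPDH, detected by ECL.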

[7] = biological target: Tyrosine-protein kinase Lck (Homo sapiens, UniProt P06239); experiment: Binding affinity to human LCK after 1 hr by KINOMEscan assay
[8] = biological target: T2, Phosphatidylinositol 4,5-bisphosphate 3-kinase catalytic subunit alpha isoform; experiment: Binding affinity to human PI3Kalpha equilibrate for 6 hrs by scan-kinetic platform assay; procedure, shortened: as §1
[9] = biological target: Phosphatidylinositol 4,5-bisphosphate 3-kinase catalytic subunit beta isoform (Homo sapiens, UniProt P42338); experiment: Binding affinity to human PI3Kbeta after 1 hr by KINOMEscan assay
[10] = biological target: Mitogen-activated protein kinase 9 (Homo sapiens) (UniProt P45984); experiment: Binding affinity to human JNK2 at 1 uM after 1 hr by KINOMEscan assay
[11] = biological target: Serine/threonine-protein kinase mTOR (Homo sapiens, UniProt P42345); experiment: Binding affinity to human mTOR after 1 hr by KINOMEscan assay
[12] = biological target: Epidermal growth factor receptor (Homo sapiens) (UniProt P00533); experiment: Inhibition of EGFR in human HeLa cells assessed as reduction in EGF-stimulated ERK1/2 phosphorylation at T202/Y204 at 0.3 to 100 nM preincubated for 10 mins followed by EGF stimulation measured after 5 mins by Western blot analysis; assay type: cell-based; procedure, shortened: as §2
[13] = biological target: T4, Aurora kinase A (Homo sapiens) (UniProt O14965); experiment: Binding affinity to human AURKA at 1 uM after 1 hr by KINOMEscan assay
T4 sequence (whole entry): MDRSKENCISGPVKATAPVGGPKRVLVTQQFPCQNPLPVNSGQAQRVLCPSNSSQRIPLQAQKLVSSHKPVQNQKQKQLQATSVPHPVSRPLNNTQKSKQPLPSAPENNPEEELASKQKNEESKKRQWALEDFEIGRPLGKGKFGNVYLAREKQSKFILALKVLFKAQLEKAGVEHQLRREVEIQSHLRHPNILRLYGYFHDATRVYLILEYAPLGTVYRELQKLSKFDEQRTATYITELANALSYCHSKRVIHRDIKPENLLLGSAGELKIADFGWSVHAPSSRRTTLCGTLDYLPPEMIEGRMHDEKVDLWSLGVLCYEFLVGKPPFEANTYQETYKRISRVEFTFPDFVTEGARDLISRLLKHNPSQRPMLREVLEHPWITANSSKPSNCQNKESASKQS

[14] = biological target: T1, Phosphatidylinositol 4,5-bisphosphate 3-kinase catalytic subunit gamma isoform; experiment: Binding affinity to human PI3Kgamma after 1 hr by KINOMEscan assay

T1 sequence (P48736 whole entry, canonical isoform): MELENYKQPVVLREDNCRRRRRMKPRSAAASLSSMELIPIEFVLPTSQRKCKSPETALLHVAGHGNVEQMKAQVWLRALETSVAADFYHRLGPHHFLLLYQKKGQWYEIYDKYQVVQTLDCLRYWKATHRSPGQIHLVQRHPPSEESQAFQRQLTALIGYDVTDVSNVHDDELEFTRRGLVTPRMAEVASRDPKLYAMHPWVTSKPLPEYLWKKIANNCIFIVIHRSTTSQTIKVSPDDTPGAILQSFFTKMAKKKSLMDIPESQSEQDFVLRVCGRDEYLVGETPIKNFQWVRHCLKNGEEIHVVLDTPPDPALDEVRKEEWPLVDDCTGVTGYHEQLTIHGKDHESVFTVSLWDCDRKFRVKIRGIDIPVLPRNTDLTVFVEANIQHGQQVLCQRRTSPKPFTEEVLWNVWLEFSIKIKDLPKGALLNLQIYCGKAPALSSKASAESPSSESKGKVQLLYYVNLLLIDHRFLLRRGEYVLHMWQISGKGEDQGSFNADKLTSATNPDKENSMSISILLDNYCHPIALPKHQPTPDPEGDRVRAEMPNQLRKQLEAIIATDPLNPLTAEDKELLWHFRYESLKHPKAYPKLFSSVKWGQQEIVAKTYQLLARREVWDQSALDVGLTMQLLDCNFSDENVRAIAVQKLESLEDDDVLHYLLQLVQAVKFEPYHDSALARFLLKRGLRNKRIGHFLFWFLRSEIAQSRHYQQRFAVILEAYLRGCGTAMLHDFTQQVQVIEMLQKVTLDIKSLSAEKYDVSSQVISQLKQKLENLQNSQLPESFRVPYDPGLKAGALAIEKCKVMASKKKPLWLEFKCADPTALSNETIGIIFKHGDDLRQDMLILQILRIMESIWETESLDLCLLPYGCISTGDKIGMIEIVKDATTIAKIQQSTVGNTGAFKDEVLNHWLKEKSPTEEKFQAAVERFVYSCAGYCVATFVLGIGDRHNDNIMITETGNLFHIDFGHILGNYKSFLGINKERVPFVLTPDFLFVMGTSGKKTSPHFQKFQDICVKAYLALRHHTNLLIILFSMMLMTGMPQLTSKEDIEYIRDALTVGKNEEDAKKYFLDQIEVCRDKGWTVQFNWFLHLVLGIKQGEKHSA
Chain of Epidermal growth factor receptor (Homo sapiens) (P00533 whole entry): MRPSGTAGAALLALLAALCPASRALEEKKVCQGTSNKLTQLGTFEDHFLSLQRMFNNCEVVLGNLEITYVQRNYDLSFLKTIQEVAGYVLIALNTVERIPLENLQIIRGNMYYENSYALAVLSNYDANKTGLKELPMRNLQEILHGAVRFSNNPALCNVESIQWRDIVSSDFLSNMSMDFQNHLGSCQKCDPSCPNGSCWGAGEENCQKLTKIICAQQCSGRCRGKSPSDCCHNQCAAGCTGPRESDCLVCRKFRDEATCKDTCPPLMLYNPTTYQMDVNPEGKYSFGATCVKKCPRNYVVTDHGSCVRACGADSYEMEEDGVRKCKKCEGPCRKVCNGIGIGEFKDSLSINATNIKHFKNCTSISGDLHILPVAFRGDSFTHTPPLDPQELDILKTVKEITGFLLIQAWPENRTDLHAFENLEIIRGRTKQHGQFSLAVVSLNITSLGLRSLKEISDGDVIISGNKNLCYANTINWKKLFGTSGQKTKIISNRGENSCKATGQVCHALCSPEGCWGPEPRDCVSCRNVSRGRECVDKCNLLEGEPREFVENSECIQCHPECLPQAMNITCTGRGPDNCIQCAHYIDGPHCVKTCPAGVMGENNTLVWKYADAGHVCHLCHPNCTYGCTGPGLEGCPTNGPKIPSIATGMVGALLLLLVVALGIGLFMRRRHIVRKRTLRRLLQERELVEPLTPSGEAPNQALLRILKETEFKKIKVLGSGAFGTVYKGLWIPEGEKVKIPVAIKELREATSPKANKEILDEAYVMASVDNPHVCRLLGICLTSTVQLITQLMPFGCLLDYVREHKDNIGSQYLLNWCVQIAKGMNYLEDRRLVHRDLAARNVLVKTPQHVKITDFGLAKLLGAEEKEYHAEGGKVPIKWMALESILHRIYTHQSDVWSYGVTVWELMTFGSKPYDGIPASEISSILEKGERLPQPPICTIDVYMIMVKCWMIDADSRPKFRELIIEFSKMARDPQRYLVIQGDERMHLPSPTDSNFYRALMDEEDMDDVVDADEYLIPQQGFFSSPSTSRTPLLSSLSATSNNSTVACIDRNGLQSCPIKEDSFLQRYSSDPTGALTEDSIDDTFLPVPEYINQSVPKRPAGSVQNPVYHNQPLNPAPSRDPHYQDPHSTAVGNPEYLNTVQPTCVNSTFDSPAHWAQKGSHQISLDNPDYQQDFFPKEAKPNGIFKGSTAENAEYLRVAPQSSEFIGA
T2 sequence (P42336 whole entry, canonical isoform): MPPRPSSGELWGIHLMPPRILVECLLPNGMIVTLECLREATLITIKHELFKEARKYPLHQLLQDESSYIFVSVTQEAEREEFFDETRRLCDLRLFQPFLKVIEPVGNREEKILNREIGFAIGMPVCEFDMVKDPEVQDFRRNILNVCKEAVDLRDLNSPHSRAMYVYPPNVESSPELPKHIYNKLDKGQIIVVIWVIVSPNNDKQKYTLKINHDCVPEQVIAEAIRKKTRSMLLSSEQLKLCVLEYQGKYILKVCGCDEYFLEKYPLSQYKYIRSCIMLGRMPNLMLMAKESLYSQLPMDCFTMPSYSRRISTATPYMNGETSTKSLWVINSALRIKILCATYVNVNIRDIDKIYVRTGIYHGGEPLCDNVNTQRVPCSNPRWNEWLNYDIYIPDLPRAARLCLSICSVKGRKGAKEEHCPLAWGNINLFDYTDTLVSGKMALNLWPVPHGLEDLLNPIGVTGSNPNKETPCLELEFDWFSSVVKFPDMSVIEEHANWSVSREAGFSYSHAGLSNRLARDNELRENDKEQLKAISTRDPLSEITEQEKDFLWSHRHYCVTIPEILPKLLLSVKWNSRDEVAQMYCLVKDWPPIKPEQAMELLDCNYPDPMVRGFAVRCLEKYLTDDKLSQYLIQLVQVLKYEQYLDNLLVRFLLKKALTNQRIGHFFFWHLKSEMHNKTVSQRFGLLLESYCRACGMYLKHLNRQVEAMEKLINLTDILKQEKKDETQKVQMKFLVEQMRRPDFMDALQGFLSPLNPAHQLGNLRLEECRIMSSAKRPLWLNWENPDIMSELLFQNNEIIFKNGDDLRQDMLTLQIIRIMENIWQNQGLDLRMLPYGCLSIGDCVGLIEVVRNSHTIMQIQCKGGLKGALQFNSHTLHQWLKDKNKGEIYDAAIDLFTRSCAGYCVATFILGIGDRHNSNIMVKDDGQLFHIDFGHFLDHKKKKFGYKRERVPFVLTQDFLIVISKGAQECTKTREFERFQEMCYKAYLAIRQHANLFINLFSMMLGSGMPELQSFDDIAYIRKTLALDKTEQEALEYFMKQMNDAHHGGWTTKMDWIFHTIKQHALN
Chain of Phosphatidylinositol 4,5-bisphosphate 3-kinase catalytic subunit beta isoform (P42338 whole entry, canonical isoform): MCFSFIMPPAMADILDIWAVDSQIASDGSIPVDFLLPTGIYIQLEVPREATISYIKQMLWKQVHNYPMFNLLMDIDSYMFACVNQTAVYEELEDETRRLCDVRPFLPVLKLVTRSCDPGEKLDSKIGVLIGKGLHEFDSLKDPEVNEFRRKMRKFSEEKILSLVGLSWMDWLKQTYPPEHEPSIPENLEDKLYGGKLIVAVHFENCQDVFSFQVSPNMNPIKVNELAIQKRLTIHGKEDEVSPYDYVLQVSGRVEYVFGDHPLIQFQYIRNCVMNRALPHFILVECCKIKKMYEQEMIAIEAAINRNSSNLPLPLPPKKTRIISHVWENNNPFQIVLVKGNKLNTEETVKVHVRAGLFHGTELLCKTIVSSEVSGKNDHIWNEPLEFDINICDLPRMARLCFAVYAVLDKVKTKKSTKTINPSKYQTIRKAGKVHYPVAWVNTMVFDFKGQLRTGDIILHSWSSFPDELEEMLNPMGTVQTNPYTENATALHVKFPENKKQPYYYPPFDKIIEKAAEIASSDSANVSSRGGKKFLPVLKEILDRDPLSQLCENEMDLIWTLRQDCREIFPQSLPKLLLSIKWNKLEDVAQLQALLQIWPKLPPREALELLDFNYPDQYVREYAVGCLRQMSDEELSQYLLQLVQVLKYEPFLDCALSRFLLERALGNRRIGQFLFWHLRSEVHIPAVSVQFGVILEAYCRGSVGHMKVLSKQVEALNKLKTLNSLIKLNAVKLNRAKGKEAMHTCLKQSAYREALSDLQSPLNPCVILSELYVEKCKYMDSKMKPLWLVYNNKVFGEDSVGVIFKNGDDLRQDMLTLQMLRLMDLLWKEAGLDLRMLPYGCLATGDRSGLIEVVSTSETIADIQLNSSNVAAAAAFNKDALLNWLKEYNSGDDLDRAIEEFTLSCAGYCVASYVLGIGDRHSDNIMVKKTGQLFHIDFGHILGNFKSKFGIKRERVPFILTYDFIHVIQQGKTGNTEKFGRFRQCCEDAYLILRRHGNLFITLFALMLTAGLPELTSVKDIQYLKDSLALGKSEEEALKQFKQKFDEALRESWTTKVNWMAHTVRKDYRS
Chain of Mitogen-activated protein kinase 9 (Homo sapiens) (P45984 whole entry, looked up): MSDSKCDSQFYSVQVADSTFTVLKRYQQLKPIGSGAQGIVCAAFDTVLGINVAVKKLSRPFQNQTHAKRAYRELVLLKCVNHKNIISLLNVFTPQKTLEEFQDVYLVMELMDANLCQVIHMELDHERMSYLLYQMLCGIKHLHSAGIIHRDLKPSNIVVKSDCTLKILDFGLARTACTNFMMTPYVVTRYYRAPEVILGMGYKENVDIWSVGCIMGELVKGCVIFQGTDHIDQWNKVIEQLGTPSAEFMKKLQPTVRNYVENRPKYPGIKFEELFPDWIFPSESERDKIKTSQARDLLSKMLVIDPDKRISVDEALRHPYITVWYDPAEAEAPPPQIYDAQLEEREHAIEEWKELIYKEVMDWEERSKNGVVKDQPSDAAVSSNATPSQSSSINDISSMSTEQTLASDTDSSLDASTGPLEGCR

Kd [1]: 1.9 to 2 nM | Kd [2]: 0.65 to 0.68 nM | Activity [3]: Active | Activity [4]: Active | Kd [5]: 2 to 3.3 nM | inhibition [6]: inactive | Kd [7]: 4600 nM | Kd [8]: 0.43 to 0.45 nM | Kd [9]: 5.7 nM | Activity [10]: Active | Kd [11]: 10 nM | inhibition [12]: inactive | Activity [13]: Active | Kd [14]: 3.5 nM
SMILES: CO/C=C/C(=O)c1cc2c3c(c(N)cc(NC(=O)C(C)C)c3n1)N=C2

From ChEMBL document CHEMBL4266033, “Neolymphostin A Is a Covalent Phosphoinositide 3-Kinase (PI3K)/Mammalian Target of Rapamycin (mTOR) Dual Inhibitor That Employs an Unusual Electrophilic Vinylogous Ester” (J Med Chem, 2018)
